From ChEMBL document CHEMBL3259569 (J Med Chem, 2014)
Active and inactive are the calls of the source. The rule behind the calls is not given here.

Assays:
HCT-116 [1] = experiment: Cytotoxicity against human HCT116 cells by MTT assay; format: functional, cell-based
KB = experiment: Cytotoxicity against human KB cells by MTT assay; format: functional, cell-based
PC-3 = experiment: Cytotoxicity against human PC3 cells by MTT assay; format: functional, cell-based
[2] = Cytotoxicity against human H460 cells by MTT assay; format: functional, cell-based; details: NCI-H460
In short: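 Antiproliferative IC50 in H460 cells; mean ± SD of at least three independent experiments.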

Histone deacetylase = experiment: Inhibition of HDAC in human HeLa cell nuclear extract using Boc-Lys(Ac)-AMC as substrate after 30 mins by fluorimetric analysis; format: protein assay
A549 = experiment: Cytotoxicity against human A549 cells by MTT assay; format: functional, cell-based
[3] = Oral bioavailability in ICR mouse at 10 mg/kg by LC-MS/MS analysis; format: ADME, organism-based; details: in vivo
HCT-116 [4] = experiment: Induction of apoptosis in human HCT116 cells assessed as increase in p53 protein level at 0.1 to 3 uM after 24 hrs by immunoblotting analysis; format: functional, cell-based
HCT-116 [5] = experiment: Induction of apoptosis in human HCT116 cells assessed as accumulation at sub-G1 phase after 24 hrs by propidium iodide staining-based flow cytometric analysis; format: functional, cell-based
In short: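 HCT116 cells treated with indicated concentrations for 24 h; DNA content analyzed by flow cytometry for cell cycle distribution and sub-G1 fraction; means of at least three independent experiments.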

HCT-116 [6] = experiment: Induction of apoptosis in human HCT116 cells assessed as accumulation at sub-G1 phase at 1 uM by propidium iodide staining-based flow cytometric analysis; format: functional, cell-based; details: TDE = time-dependent effect
In short: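 HCT116 cells exposed to 1 μM compound for varying time intervals; sub-G1 population quantified by flow cytometry.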

[7] = target: T1, Protein deacetylase HDAC6 (Homo sapiens, UniProt Q9UBN7); experiment: Inhibition of HDAC6 (unknown origin) using RHKK(Ac) (379 to 382) p53 peptide as substrate by fluorescence assay
T1 sequence (Q9UBN7 whole entry): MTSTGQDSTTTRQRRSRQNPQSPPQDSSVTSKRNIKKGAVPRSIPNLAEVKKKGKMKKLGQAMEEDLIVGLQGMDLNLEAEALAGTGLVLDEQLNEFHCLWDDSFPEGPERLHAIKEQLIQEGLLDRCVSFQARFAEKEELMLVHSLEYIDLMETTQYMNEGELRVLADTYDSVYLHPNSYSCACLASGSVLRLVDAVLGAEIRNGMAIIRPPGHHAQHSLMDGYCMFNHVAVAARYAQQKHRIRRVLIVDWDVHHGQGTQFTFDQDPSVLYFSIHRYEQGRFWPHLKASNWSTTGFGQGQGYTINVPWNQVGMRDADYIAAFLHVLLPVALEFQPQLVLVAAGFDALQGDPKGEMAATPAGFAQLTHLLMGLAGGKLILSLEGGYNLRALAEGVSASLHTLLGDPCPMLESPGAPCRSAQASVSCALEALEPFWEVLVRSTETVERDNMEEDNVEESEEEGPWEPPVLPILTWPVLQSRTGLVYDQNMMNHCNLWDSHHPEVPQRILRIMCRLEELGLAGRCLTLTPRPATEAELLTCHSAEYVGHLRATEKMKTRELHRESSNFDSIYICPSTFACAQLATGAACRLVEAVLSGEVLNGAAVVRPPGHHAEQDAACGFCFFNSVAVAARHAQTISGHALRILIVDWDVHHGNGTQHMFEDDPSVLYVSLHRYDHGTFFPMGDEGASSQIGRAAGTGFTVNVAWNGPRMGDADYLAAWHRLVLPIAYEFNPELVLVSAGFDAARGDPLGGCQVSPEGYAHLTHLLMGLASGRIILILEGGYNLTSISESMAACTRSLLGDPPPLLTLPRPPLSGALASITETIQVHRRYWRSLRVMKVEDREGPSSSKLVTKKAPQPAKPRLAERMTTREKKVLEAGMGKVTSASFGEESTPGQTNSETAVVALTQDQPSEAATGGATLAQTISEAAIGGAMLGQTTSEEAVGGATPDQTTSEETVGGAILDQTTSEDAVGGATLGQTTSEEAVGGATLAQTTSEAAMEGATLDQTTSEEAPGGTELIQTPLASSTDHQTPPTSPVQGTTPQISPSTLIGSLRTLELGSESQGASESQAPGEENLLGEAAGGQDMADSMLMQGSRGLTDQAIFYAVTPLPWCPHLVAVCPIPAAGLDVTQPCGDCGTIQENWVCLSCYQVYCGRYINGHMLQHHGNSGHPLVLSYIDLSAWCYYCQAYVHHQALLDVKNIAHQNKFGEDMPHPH

Histone deacetylase 1 = Histone deacetylase 1 (Homo sapiens, UniProt Q13547); experiment: Inhibition of HDAC1 (unknown origin) using RHKK(Ac) (379 to 382) p53 peptide as substrate by fluorescence assay
Chain of Histone deacetylase 1 (Q13547 whole entry): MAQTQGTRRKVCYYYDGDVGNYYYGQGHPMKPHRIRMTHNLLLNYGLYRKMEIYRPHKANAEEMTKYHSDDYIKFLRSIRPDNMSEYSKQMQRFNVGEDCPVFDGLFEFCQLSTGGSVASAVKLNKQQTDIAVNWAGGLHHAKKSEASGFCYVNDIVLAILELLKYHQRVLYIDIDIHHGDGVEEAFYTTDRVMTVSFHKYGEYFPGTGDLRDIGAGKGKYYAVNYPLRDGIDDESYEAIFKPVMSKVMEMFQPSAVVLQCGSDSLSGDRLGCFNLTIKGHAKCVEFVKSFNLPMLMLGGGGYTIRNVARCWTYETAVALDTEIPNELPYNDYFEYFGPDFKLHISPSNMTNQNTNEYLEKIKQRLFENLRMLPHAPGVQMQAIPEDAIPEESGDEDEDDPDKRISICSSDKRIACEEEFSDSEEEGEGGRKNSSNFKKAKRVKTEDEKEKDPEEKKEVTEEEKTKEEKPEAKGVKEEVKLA

Row | SMILES | IC50 (Histone deacetylase) [nM] | bioavailability [3] [%] | IC50 [7] [nM] | IC50 (Histone deacetylase 1) [nM] | IC50 (HCT-116 [1]) [nM] | IC50 (KB) [nM] | IC50 (PC-3) [nM] | IC50 [2] [nM] | IC50 (A549) [nM] | Activity (HCT-116 [4]) | Activity (HCT-116 [5]) | Activity (HCT-116 [6])
1 | O=C(/C=C/c1ccc(S(=O)(=O)n2ccc3cccnc32)cc1)NO | 240 |  |  |  | 1010 | 870 | 1240 | 910 |  |  |  | 
2 | O=C(/C=C/c1cccc(S(=O)(=O)n2ncc3ccccc32)c1)NO | 230 |  |  |  | 1120 | 1260 | 3210 | 1210 |  |  |  | 
3 | O=C(CCCCCCC(=O)Nc1ccccc1)NO [VORINOSTAT] |  | 8.33 |  |  |  |  |  | 820 | 1540 | inactive | Dose-dependent effect | tde
4 | O=C(/C=C/c1ccc(S(=O)(=O)N2CCc3cccnc32)cc1)NO | 850 |  |  |  | 1730 | 1520 | 3640 | 1980 |  |  |  | 
5 | O=C(/C=C/c1cccc(S(=O)(=O)n2ccc3ccncc32)c1)NO | 480 |  | 280 | 4850 | 1210 | 610 | 1110 | 560 |  |  |  | 
6 | O=C(/C=C/c1ccc(S(=O)(=O)n2ncc3ccccc32)cc1)NO | 500 |  |  |  | 3340 | 1830 | 3360 | 2790 |  |  |  | 

Continued, in another order:

Row | IC50 (Histone deacetylase) [nM] | bioavailability [3] [%] | IC50 [7] [nM] | IC50 (Histone deacetylase 1) [nM] | SMILES | IC50 (HCT-116 [1]) [nM] | IC50 (KB) [nM] | IC50 (PC-3) [nM] | IC50 [2] [nM] | IC50 (A549) [nM] | Activity (HCT-116 [4]) | Activity (HCT-116 [5]) | Activity (HCT-116 [6])
7 | 510 |  |  |  | O=C(/C=C/c1cccc(S(=O)(=O)n2ccc3ccccc32)c1)NO | 2470 | 2920 | 4010 | 3010 |  |  |  | 
8 | 600 |  |  |  | O=C(/C=C/c1cccc(S(=O)(=O)N2CCc3cccnc32)c1)NO | 2040 | 1290 | 4110 | 1820 |  |  |  | 
9 | 560 |  |  |  | O=C(/C=C/c1ccc(S(=O)(=O)n2ccc3ccncc32)cc1)NO | 1920 | 1240 | 1970 | 1670 |  |  |  | 
